High-throughput results (PubChem BioAssay)
A selection: hits, their analogues and other compounds. The true share with any hit is near 1.3%.
Furin inhibitor = blocks human furin protease activity | P09958 | purified furin, fluorogenic substrate cleavage | inhibition, % at 20 µM or 30 µM | hit rate 0.061% among 220,000; in the data active means inhibition above about 25%
JMJD2C inh = inhibitors of human GASC-1 (JMJD2C) demethylase; Q9H3R0; GST-JMJD2C(1-420) H3K9me3 demethylation, DELFIA europium; inhibition, % at 2.35 µM; hit rate 0.069% among 330,000;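 active means more than half of a compound's replicate wells show inhibition beyond 50%, single wells judged on their own value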;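 further: signal counts dimethyl H3K9 product captured on neutravidin plate; 0% = median of DMSO wells and 100% = 0.3 times that DMSO median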
NR2E3 ag-1 = activates human NR2E3 receptor | CHO-S Gal4-NCOR/VP16-NR2E3 two-hybrid, luciferase | inhibition of corepressor binding, % at 3.98 µM | hit rate 0.35% among 360,000;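 active means inhibition above the mean of all tested compounds plus 3 SD, cut at about 70% in these data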;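 further: 0% = DMSO with NR2E3 transfected cells and 100% = cells lacking NR2E3 construct; higher means lower luciferase signal from less NR2E3 corepressor binding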
Target sequence (Q9Y5X4 whole entry, looked up, the tested form may be a part): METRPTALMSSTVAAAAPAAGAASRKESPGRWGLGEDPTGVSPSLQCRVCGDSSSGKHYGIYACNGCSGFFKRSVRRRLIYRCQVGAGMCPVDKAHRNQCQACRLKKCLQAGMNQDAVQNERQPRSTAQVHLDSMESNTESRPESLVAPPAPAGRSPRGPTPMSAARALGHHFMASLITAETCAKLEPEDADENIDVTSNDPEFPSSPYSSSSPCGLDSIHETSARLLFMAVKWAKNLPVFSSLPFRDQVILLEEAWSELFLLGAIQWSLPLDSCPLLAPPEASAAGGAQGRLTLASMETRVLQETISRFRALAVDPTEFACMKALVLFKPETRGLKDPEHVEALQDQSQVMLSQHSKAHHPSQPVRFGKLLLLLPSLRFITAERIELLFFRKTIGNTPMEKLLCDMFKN
EP2 antag = blocks the human prostaglandin E2 receptor EP2; P43116; C6 glioma cells expressing human EP2, cAMP TR-FRET; cells stimulated with saturating PGE2; inhibition, % at 25 µM; hit rate 0.52% among 260,000;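 active means percent inhibition above 40 after rounding to a whole number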;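 further: rat C6 glioma host cells with rolipram phosphodiesterase inhibitor present; the protocol text gives 20 µM as final concentration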
Target sequence (P43116 whole entry, looked up): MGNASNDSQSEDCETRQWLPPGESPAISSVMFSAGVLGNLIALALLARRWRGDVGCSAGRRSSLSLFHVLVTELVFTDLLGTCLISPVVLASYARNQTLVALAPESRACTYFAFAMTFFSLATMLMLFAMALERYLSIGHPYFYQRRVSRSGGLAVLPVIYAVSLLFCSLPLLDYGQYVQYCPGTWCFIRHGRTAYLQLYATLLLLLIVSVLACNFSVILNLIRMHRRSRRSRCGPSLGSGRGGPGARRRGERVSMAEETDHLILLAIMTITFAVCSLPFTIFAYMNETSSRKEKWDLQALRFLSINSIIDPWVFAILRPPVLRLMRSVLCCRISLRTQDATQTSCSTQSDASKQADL
EP2 mod = modulators of human EP2 prostaglandin E2 receptor; P43116; EP2-expressing cells, cAMP HTRF FRET, PGE2 co-stimulation; induction, % at 25 µM; hit rate 0.83% among 260,000; AID 940;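 active means compounds whose cAMP rise, as percent of the full-agonist control response, exceeds 60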;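 further: rat C6 glioma line stably carrying human EP2 under a CMV promoter; the protocol text gives 20 µM as final concentration; 100% = response of wells given 1 µM PGE2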
NR2E3 ag-2 = NR2E3 (human) agonism. AID 2300. GST-NR2E3/biotin-RetCOR TR-FRET, 1536-well. inhibition of corepressor binding, % at 4.78 µM. hit rate 0.12% among 320,000. Q9Y5X4;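 active means percent inhibition above the cutoff of mean plus 3 SD of all tested compounds, set per screening campaign, cut at about 20% in these data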;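 further: 0% = DMSO wells and 100% = biotin wells as full block of FRET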
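Test system – NR2E3–RetCOR corepressor complex · Quantity – NR2E3 fusion 1.35 nM · Buffer or medium – Tris pH 7.5 · Incubation – Compound–protein incubation for 5 h at 4 °C · Technique – TR-FRET, Eu(K)-anti-GST donor, streptavidin-D2 acceptor, ex 340, em 617/671 nm · Evaluation – percent inhibition of 671/617 nm emission ratio versus biotin and DMSO controls · Plate – 1536-well format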
NR2E3 ag confirm = confirmation of human NR2E3 agonists; CHO-S mammalian two-hybrid NR2E3-NCOR, luciferase luminescence; inhibition, % at 3.98 µM; hit rate 51% among 2,300; AID 624378; shares compounds with NR2E3 ag-1;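 active means average inhibition above a cutoff equal to the mean inhibition of all tested compounds plus one SD, cut at about 70% in these data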;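 further: 0% = DMSO in NR2E3 cells and 100% = DMSO in cells lacking NR2E3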
GAL4-VP16 luc = counter-screen for NR2E3 agonists: GAL4-VP16 reporter inhibitors. AID 624379. CHO-S GAL4-VP16 luciferase reporter, luminescence. hit rate 29% among 2,300. shares compounds with NR2E3 ag-1. inhibition, % at 3.98 µM;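 active means mean inhibition above a cutoff equal to the average over all tested compounds plus one standard deviation, cut at about 70% in these data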;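 further: luciferase from a UAS reporter driven by GAL4-VP16 transactivation; 0% = DMSO with VP16-transfected cells and 100% = DMSO with cells lacking VP16; higher means less reporter light so more repression of VP16 activity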
Active calls of the source: *; ? = inconclusive; nt = no result shown.

SMILES | Furin inhibitor | JMJD2C inh | NR2E3 ag-1 | EP2 antag | EP2 mod | NR2E3 ag-2 | NR2E3 ag confirm | GAL4-VP16 luc
CN1/C(=C/c2cccc[n+]2CCO)Sc2ccccc21 | nt | -15 | -1 | nt | nt | 2 | nt | nt
O=C(CSc1nnnn1-c1ccc(F)cc1)Nc1nc2c(s1)CCCC2 | nt | nt | nt | 9 | -92 | nt | nt | nt
CCOC(=O)Nc1ccc2c(c1)C(=NNC(=S)NC)c1ccccc1-2 | nt | nt | 86* | nt | nt | nt | -18 | -21
Clc1ccc(-c2cc3ccccc3nc2N2CCOCC2)cc1 | -19 | 17 | -10 | 7 | 54 | -5 | nt | nt
O=C1NCCCN1C1OC(CO)C(O)C1O (stereo unspecified) | nt | nt | -1 | nt | nt | nt | nt | nt
Cc1c(Cl)cccc1NC(=O)CSc1nnc2c(n1)[nH]c1ccc(F)cc12 | nt | nt | nt | 11 | -43 | nt | nt | nt
CC[C@H](Cn1nc(-c2ccc(OC)cc2)ccc1=O)NC(=O)c1cnsc1 | nt | nt | nt | nt | -13 | nt | nt | nt
COc1ccc(CN2CCC(C(=O)N3CCN(c4ccccc4F)CC3)CC2)cc1OC | -12 | 35 | -14 | 13 | 2 | 5 | nt | nt
COc1ccc(-c2ncc(CN3CCC(CO)C3)cn2)cc1 (stereo unspecified) | nt | nt | nt | 8 | -2 | nt | nt | nt
Cc1cc(/C=c2/sc3nc4ccccc4n3c2=O)c(C)n1-c1ccccn1 | -8 | 1 | 80* | 13 | -26 | 0 | 84* | 75*
CC(=O)C(=Cc1ccc(C(=O)O)cc1)C(C)=O | -26 | -18 | -11 | 6 | -15 | 0 | nt | nt
CC(C)(C)c1ccc(C(=O)N(Cc2cccs2)Cc2cc3cc4c(cc3[nH]c2=O)OCO4)cc1 | nt | nt | nt | 15 | -22 | nt | nt | nt
CCn1nc(C)c(CNC(=O)c2ccc(OC3CCN(Cc4ccccn4)CC3)cc2)c1C | nt | -8 | 79* | nt | nt | nt | 57 | 60
COc1cc(NC(=S)NC(=O)c2cccc(C)c2)ccc1NC(=O)c1ccco1 | nt | nt | nt | 9 | -94 | nt | nt | nt
S=C(NCc1ccccc1)Nc1cccc2cnccc12 | nt | -3 | 66 | nt | nt | -1 | 78* | 60
Cc1ccc(S(=O)(=O)Nc2ccc3nc(C)sc3c2)c(C)c1 | nt | 7 | 67 | nt | nt | 0 | 72* | 64
Cn1nc(C(C)(C)C)cc1C(=O)NCc1ccc2c(c1)OCO2 | nt | 1 | 105* | nt | nt | -4 | 95* | 79*
CCN1/C(=C/C=C/c2oc3ccc(-c4ccccc4)cc3[n+]2CC)Oc2ccc(-c3ccccc3)cc21 | 9 | 8 | 80* | 7 | -69 | -1 | 100* | 93*
CC(=O)c1cn(CC(=O)Nc2ccc(C)cc2C)c2ccccc12 | -20 | 3 | 54 | -1 | -13 | 4 | 77* | 49
COc1ccc(-c2cc(C(=O)NCc3cccnc3)no2)cc1OC | -4 | -30 | 1 | 6 | -35 | 1 | nt | nt
COCCn1c(SCC(=O)NCc2ccccc2)nc2sc(C)c(C)c2c1=O | nt | nt | nt | 10 | -16 | nt | nt | nt
Nc1nc2ccc(Cl)cc2cc1C(=O)NCCc1c[nH]c2ccccc12 | nt | nt | 93* | nt | nt | nt | 94* | 83*
Cc1nc2ccc(NS(=O)(=O)c3ccc4c(c3)OCCO4)cc2s1 | -10 | 4 | 94* | 19 | -27 | -4 | 97* | 91*
CCOc1ccc2[nH]c(=O)c(CN(Cc3cccs3)C(=O)Nc3ccc(OC)cc3)cc2c1 | nt | nt | nt | 13 | -24 | nt | nt | nt
CCOc1ccc2cc3c(N)c(C(=O)Nc4ccccc4F)sc3nc2c1 | nt | nt | nt | 16 | -11 | nt | nt | nt
SMILES | Furin inhibitor | JMJD2C inh | NR2E3 ag-1 | EP2 antag | EP2 mod | NR2E3 ag-2 | NR2E3 ag confirm | GAL4-VP16 luc
N#CCC(=O)Nc1ncc(Cc2ccccc2)s1 | nt | nt | nt | 6 | -50 | nt | nt | nt
Cc1ccc2c(c1)C(=O)CC1(CCN(CC(=O)c3cn(C)c4ccccc34)CC1)O2 | nt | nt | nt | 14 | -108 | nt | nt | nt
CCOC(=O)C1=C(N)OC2=C(C(=O)CC(C)(C)C2)C1c1ccc(C)s1 (stereo unspecified) | -22 | 0 | -12 | 4 | 38 | -2 | nt | nt
CCCNC(=O)c1ccc(N2CCC3(CC2)CC(c2cccc(Br)c2)=NO3)c([N+](=O)[O-])c1 | nt | -3 | 57 | nt | nt | -1 | 74* | 59
O=C(Nc1ccccc1N1CCOCC1)c1cc2ccccc2o1 | nt | 1 | -16 | nt | nt | 1 | nt | nt
COc1ccc(NC(=O)N(Cc2ccccc2OC)Cc2cc3cccc(C)c3[nH]c2=O)cc1 | nt | nt | nt | 5 | 17 | nt | nt | nt
CCCCOc1ccc(S(=O)(=O)NNC(=O)C2Cc3c(ccc4ccccc34)O2)cc1 (stereo unspecified) | -13 | -5 | -5 | 8 | 47 | 1 | nt | nt
CN(C)c1nc(-c2ccccn2)nnc1-c1ccccc1 | -15 | -8 | 10 | 11 | 6 | 2 | nt | nt
Cc1cnc(NC(=O)Cc2ccc(Br)cc2)s1 | nt | 1 | 60 | nt | nt | -1 | 91* | 5
CCOC(=O)c1cnc(-n2nc(C)cc2C)nc1Nc1ccc(OC)cc1 | -15 | 4 | 17 | 2 | 26 | -6 | nt | nt
CC(=O)c1c(C)[nH]c(C(=O)OCc2cccc(C)c2)c1C | nt | ? | 48 | nt | nt | 2 | 28 | 1
Cc1cccc2cc(C(c3nnnn3Cc3ccccc3)N3CCN(c4ccccc4)CC3)c(=O)[nH]c12 (stereo unspecified) | -12 | -26 | -20 | 2 | 15 | -5 | nt | nt
CC[n+]1c(/C=C2\Sc3ccccc3N2C)ccc2cccc(C)c21 | 22 | 14 | 86* | 107* | -28 | nt | 100* | 81*
CCCC(C)Sc1nc2c([nH]1)c(=S)n(C)c(=O)n2C (stereo unspecified) | nt | nt | 82* | nt | nt | nt | 44 | 5
CCOC(=O)c1cnc(-n2nc(C)cc2C)nc1N(C)C | -6 | 17 | -107 | 6 | -20 | 2 | nt | nt
Cc1nn(Cc2ccccc2)c(C)c1NC(=O)c1cc2n(n1)C(C(F)(F)F)CC(c1ccco1)N2 (stereo unspecified) | nt | nt | nt | 14 | -33 | nt | nt | nt
COc1ccc2c(c1)[nH]c1c(N3CCN(Cc4ccc5c(c4)OCO5)CC3)ncnc12 | -14 | -6 | 92* | 25 | -44 | 2 | 97* | 86*
COc1cc(NS(=O)(=O)c2ccc(NC(=S)NC(=O)CC(C)C)cc2)nc(OC)n1 | -29 | -3 | -26 | 10 | -54 | 4 | nt | nt
COc1ccc(NC(C)=O)cc1S(=O)(=O)Nc1ccc(OCc2ccccc2)cc1 | nt | 2 | 73* | nt | nt | 0 | 77* | 57
Cn1c(=O)n(C)c2cc(NS(=O)(=O)c3ccc4c(c3)CCCC4)ccc21 | -14 | 6 | 66 | 6 | -42 | 1 | 85* | 68
